Source: PubChem BioAssay
MLL AF4-AF9 inh = inhibitors of human MLL-AF4/AF9 interaction. inhibition, % at 10 µM. AID 651704. P42568. 350,000 compounds, 0.47% hits. AlphaScreen, biotin-AF4 peptide binding to FLAG-AF9;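 active = every replicate reaching a set inhibition limit, whatever the replicate mean, cut at about 25% in these data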
RAD54 inh = inhibitors of human RAD54 branch migration. inhibition, % at 10.4 µM. RAD54 Holliday junction branch migration, FAM/BHQ fluorescence. AID 602329. 360,000 compounds, 0.14% hits;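 active = mean normalized replicate activity at least 40 and at least half of replicates scoring 40 or more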;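 note: inhibitors cause a drop in the FAM fluorescence signal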
Target sequence (Q92698 whole entry, looked up): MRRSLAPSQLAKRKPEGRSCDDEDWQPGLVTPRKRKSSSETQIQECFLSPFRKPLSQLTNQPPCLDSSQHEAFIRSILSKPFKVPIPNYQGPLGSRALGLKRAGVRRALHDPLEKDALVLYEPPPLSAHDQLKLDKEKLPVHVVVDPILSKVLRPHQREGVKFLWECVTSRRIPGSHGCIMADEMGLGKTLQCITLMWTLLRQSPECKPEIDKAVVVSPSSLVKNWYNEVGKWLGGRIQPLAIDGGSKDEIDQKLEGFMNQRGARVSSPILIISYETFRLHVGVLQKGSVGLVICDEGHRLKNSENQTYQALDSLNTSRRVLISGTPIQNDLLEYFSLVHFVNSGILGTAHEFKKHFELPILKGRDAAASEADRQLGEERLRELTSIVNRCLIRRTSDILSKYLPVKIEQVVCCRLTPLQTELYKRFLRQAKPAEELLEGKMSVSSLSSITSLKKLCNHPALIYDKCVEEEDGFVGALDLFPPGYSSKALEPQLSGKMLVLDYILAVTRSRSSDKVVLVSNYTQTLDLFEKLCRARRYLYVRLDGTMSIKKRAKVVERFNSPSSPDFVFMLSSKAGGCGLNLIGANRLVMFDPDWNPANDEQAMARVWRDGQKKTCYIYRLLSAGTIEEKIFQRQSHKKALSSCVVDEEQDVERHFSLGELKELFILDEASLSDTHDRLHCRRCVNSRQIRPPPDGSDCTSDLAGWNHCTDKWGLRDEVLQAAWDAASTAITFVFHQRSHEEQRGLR
GSIS activator = primary screen for activators of insulin secretion dependent on glucose, INS-1E cells, GLuc reporter luminescence; 370,000 compounds, 0.61% hits; AID 743287; activation, % at 16.6 µM; INS-1E GLuc reporter insulin secretion, 2-3 h;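 active = lowest replicate activation of at least 40%, so every replicate reaches that level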
RAD52 inh = RAD52 (human) annealing inhibition | P43351 | recombinant RAD52 DNA annealing, FRET fluorescence | inhibition, % at 18.7 µM | 360,000 compounds, 0.46% hits | AID 651710;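 active = every replicate showing at least 50% inhibition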
E-sel inducer = E-selectin induction on HUVECs | AID 686992 | HUVEC E-selectin immunofluorescence imaging; normalized: neutral wells 0, TNF-alpha wells 100 | activation, % at 7.58 µM | 260,000 compounds, 0.37% hits | P16581;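 active = mean E-selectin-positive cell signal at least 10% of the positive control, reached in at least 60% of replicates, without over 20% cell loss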
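material = human umbilical vein endothelial cells (HUVEC), E-selectin induction | quantity = 3,000 cells/well | medium = EGM-2 growth medium on 0.1% gelatin-coated wells | technique = immunofluorescence imaging | read-out basis = % PE-positive cells | control set = TNF-alpha positive control, DMSO neutral control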
Ecoli rRNA inh = inhibitors of bacterial rRNA selective over humanized ribosomes | E. coli WT GFP vs humanized-ribosome RFP mutants, fluorescence, 24 h; active compounds read low; DMSO median 0, no signal -100 | GFP signal change (wild-type ribosome), % (no concentration beside the values) | 350,000 compounds, 1.6% hits;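 active = significant combined selectivity score with lowered wild-type GFP, culture density cut under 30%, mutant RFP and density less affected; inactive = any of these conditions unmet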
Hits are given with their value; 0 = inactive; - = no result shown; ! = not confirmed by another sample. In the library only some 2.6% were active in any assay of this set; here they are far more common.

SMILES	MLL AF4-AF9 inh	RAD54 inh	GSIS activator	RAD52 inh	E-sel inducer	Ecoli rRNA inh
CCOC(=O)c1c(-c2ccc(OC)c(OC)c2)csc1NC(=O)C1CCCO1 (centres undefined)	0	-	0	0	0	-37.0
Cc1ccc2c(c1)c1c(n2CC(O)CNC2CCCCC2)CCCC1 (centres undefined)	30	0	0	0	0	0
COc1ccc2c3c([nH]c2c1)[C@H](CO)N(Cc1ccccc1)CC31CCN(C(=O)c2cccnc2)CC1	-	-	0	-	-	0
Cc1[nH]c(SCC(=O)Nc2cc(S(C)(=O)=O)ccc2Cl)nc1Cc1ccccc1	0	0	0	0	0	-22
N#Cc1c(-c2ccccc2)nc(SCC(=O)N(c2ccccc2)c2ccccc2)[nH]c1=O	0	0	0	0	0	-49.3
C[C@@H]1CN([C@@H](C)CO)C(=O)c2cc(N(C)C)ccc2O[C@H]1CN(C)Cc1ccc(Cl)c(Cl)c1	0	0	0	0	0	0
Cc1ccc(C(=O)Nc2nc(C)c(C(=O)Nc3ccc4c(c3)CCC4)s2)cc1	0	0	0	0	0	-30
C[C@@H]1CN([C@H](C)CO)C(=O)CCCn2cc(nn2)CO[C@H]1CN(C)S(=O)(=O)c1cccs1	0	0	40.9!	0	0	0
O=C(O)C1=C[C@@H](c2ccc3c(c2)Cc2ccccc2-3)C[C@@H](OCCCCO)O1	0	0	-	0	-	-
COc1ccc(C2=NOC(C(=O)NCc3ccccn3)C2)cc1OC (centres undefined)	-	0	94	-	-	-
C[C@@H]1CN([C@@H](C)CO)C(=O)c2cccc(NS(=O)(=O)c3cn(C)cn3)c2O[C@@H]1CN(C)C(=O)Nc1cccc2ccccc12	0	0	0	0	0	0
COc1ccccc1-c1coc2c(CN3CCC(C)CC3)c(O)ccc2c1=O	0	0	0	0	0	0
O=C(C1CC1)N1CC(=O)N2[C@H](C1)[C@H](c1ccc(C#Cc3cccc(F)c3)cc1)[C@@H]2CO	0	-	0	0	0	0
Cc1c(OCC(=O)NCc2ccccn2)ccc2c3c(c(=O)oc12)CCCC3	0	0	41	0	-	0
CO[C@H]1CN(C)C(=O)c2ccc(NC(=O)c3nc4ccccc4s3)cc2OC[C@H](C)N(Cc2ccncc2)C[C@H]1C	0	0	0	0	0	0
C[C@H](CO)N1C[C@H](C)[C@H](CN(C)Cc2ccccc2)Oc2ccc(NC(=O)Cn3cnnn3)cc2CC1=O	0	0	0	0	0	0
COc1ccc(NC(=O)c2c3c(nc4ccccc24)CCC3)cc1	-	0	0	-	-	-
Cc1ccc(S(=O)(=O)Nc2cc(-c3ccccc3)nn2C)cc1	-	0	0	0	0	0
CC(=O)N1[C@@H](CO)[C@H](c2ccc(-c3cccc(F)c3)cc2)[C@@H]1CNC(=O)C1CC1	-	0	0	-	0	0
COc1ccc(CN(C)C[C@@H]2Oc3c(NC(=O)NC4CCCCC4)cccc3C(=O)N([C@H](C)CO)C[C@H]2C)cc1	0	0	0	0	0	0
Cc1ccc(NC(=O)CCCCCC2NC(=O)NC2C)cc1 (centres undefined)	97.1	0	0	0	-	0
COc1ccc(NC(=O)N(C)C[C@H]2Oc3ccc(NC(=O)Nc4ccc(C(F)(F)F)cc4)cc3CC(=O)N([C@H](C)CO)C[C@H]2C)cc1	0	0	0	0	0	0
OC(c1ccc(Cl)cc1)c1nccc2ccccc12 (centres undefined)	0	0	0	0	0	-21.9
O=[N+]([O-])c1ccccc1S(=O)(=O)NCc1ccc(F)cc1	0	-	0	0	-	0
COc1ccc(/C=C2\SC(N3CCCCC3)=NC2=O)cc1	0	0	0	0	0	0
SMILES	MLL AF4-AF9 inh	RAD54 inh	GSIS activator	RAD52 inh	E-sel inducer	Ecoli rRNA inh
COc1cc(C#CC#CCN2CCCCC2)ccc1O	-	0	44	-	-	-
CN(Cc1ccc(F)cc1)C(=O)CCc1nnc(-c2ccccc2)o1	0	-	0	0	0	0
O=[N+]([O-])c1cccc(/C=C/c2nc[nH]c2[N+](=O)[O-])c1	0	0	40.2	0	0	0
C[C@H](O)C#Cc1ccc2c(c1)O[C@H](CN(C)C(=O)Cc1ccccn1)[C@@H](C)CN([C@@H](C)CO)S2(=O)=O	0	0	0	0	0	0
CC1Sc2ccc(C(=O)Nc3ccccc3OC(F)F)cc2NC1=O (centres undefined)	0	-	0	0	0	-20
C[C@@H]1CN([C@@H](C)CO)C(=O)c2cc(NS(=O)(=O)c3cccs3)ccc2O[C@H]1CN(C)C(=O)Nc1ccc2c(c1)OCO2	0	0	0	0	284	0
CC(C)NC(=O)N(C)C[C@@H]1Oc2ccc(NC(=O)CCN3CCOCC3)cc2C(=O)N([C@@H](C)CO)C[C@H]1C	0	0	0	0	33.0	0
Cc1ccc(S(=O)(=O)N(C)C[C@@H]2Oc3ccc(NC(=O)CCCN(C)C)cc3C(=O)N([C@H](C)CO)C[C@@H]2C)cc1	0	0	0	0	0	0
CCCC#Cc1ccc2c(c1)O[C@H](CN(C)C(=O)c1ccccc1)[C@H](C)CN([C@@H](C)CO)S2(=O)=O	0	0	0	0	0	0
O=C1NC[C@H](CCCCN2C[C@H](Cc3ccccc3)N(CCc3ccc(O)cc3)C(=O)C2=O)N(CC2CCCCC2)C1=O	0	-	0	0	0	-30
COCC#Cc1cnc2c(c1)C(=O)N([C@@H](C)CO)C[C@@H](C)[C@H](CN(C)Cc1ccc(F)cc1)O2	0	0	0	0	0	0
C[C@H](CO)N1C[C@H](C)[C@H](CN(C)Cc2ccc3c(c2)OCO3)Oc2ccc(NC(=O)Cc3cn(C)c4ccccc34)cc2C1=O	0	0	0	0	43.1	0
COc1nc(-c2ccc(Cl)cc2)ccc1-c1noc(-c2ccco2)n1	-	0	66	-	-	-
O=C1OC(OC2CCCCC2)(c2ccccc2)c2ccccc21 (centres undefined)	0	0	0	0	-	-21.9
O=C(c1ccc([N+](=O)[O-])cc1)N1CCc2ccccc21	47	-	0	0	0	0
CCCCCc1c(-c2ccccc2)ncn1CCc1ccccc1OC	0	-	0	0	0	0
N#Cc1cccnc1N1CCC(C(N)=O)CC1	0	-	0	0	69.5	0
CCOc1ccccc1N1CCN(C(=O)c2ccc3[nH]c4c(c3c2)CCCC4)CC1	0	0	0	0	0	-27
COc1ccc(/C=C2/C(=O)OCc3cc(OC)c(OC)cc32)cc1	-	-	112.6	-	-	-
Cc1ccccc1NC(=S)N(Cc1ccccn1)Cc1ccccc1Cl	0	-	0	0	-	-22.9
